Assays:
A549 = experiment: Antiproliferative activity against human A549 cells after 48 hrs by SRB assay; assay type: functional, cell-based; details: A549, 48 h
Outline: (§1)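 SRB assay on cells in RPMI-1640 with 2 mM glutamine, 10% FBS and penicillin/streptomycin at 37 °C and 5% CO2. Seeded at 5000 cells/well and grown 24 h, then compounds added in triplicate (DMSO 0.5% final) for 48 h. Fixed with TCA at 4 °C for 1 h, stained with SRB, dye dissolved in 10 mM Tris pH 10.4, OD read at 515 nm. IC50 from nonlinear dose-response fit; experiments run at least twice.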

[1] = Antiproliferative activity against human CNE2 cells after 48 hrs by SRB assay; assay type: functional, cell-based; details: CNE-2, 48 h; outline: as §1
SW480 = experiment: Antiproliferative activity against human SW480 cells after 48 hrs by SRB assay; assay type: functional, cell-based; details: SW480, 48 h; outline: as §1
MCF7 = experiment: Antiproliferative activity against human MCF7 cells after 48 hrs by SRB assay; assay type: functional, cell-based; details: MCF7, 48 h; outline: as §1
HepG2 = experiment: Antiproliferative activity against human HepG2 cells after 48 hrs by SRB assay; assay type: functional, cell-based; details: HepG2, 48 h; outline: as §1
[2] = Inhibition of TNFalpha-induced NF-kappaB translocation in human A549 cells incubated at 37 degC for 30 mins by high content analysis based immunofluorescence assay; assay type: cell-based; details: A549, 0.5 h
Outline: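 A549 cells at 2000/well grown 24 h, then compound added in duplicate (DMSO 0.5% final) for 30 min at 37 °C. Stimulated with TNFα at 10 ng/mL final for 30 min, then fixed with 4% paraformaldehyde and permeabilized with Triton X-100. Stained with anti-p65 and DyLight 488 secondary plus Hoechst, imaged on ArrayScan. Nuclear minus cytoplasmic intensity, background-subtracted, given as % of TNFα-only control. IC50 from this; repeated at least twice.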

[3] = target: T1, RAC-alpha serine/threonine-protein kinase (Homo sapiens, UniProt P31749); experiment: Inhibition of AKT1 by AKT1/PKBalpha KinEASE FP fluorescein green assay
T1 sequence (P31749 whole entry): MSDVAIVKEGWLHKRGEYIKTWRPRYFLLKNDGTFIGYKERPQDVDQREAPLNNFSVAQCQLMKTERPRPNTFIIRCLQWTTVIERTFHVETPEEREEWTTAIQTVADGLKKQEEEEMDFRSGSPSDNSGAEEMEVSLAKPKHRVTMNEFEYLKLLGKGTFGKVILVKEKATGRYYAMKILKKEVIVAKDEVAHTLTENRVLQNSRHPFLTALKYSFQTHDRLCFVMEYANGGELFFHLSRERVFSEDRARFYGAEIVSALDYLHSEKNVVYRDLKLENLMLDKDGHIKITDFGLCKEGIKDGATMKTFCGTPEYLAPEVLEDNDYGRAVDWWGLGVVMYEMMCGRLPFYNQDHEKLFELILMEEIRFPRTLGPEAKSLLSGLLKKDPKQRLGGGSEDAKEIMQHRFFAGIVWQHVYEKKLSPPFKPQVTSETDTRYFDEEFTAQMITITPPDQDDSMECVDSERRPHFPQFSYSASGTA
Outline: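 Kinase reaction with Akt1 enzyme (amount giving 70% activity) and STK Substrate 3 (10 µM final) in 50 mM HEPES pH 7.2, 0.01% BSA, 5 mM MgCl2, 1 mM DTT, preincubated with compound 10 min at 25 °C. ATP (100 µM final) starts reaction, run 1 h at 25 °C. Stopped with phospho-STK tracer plus antibody, 6 h, then FP read (ex 470/em 530 nm). IC50 by nonlinear fit; triplicates, repeated twice.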

[4] = target: T1, RAC-alpha serine/threonine-protein kinase; experiment: Inhibition of AKT1-mediated GSK3beta phosphorylation in human A549 cells incubated for 12 hrs by Western blot; assay type: cell-based
Outline: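 A549 cells grown to 70% confluence, exposed 12 h to compound at 0.125–1.0 µM. Lysed in NP-40 buffer with protease inhibitors, then equal protein run on 10% SDS-PAGE and transferred to PVDF. Probed with anti-phospho-GSK3β (S9) at 1:1000 overnight at 4 °C, then HRP secondary at 1:5000.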

SMILES	IC50 (A549) [nM]	IC50 (SW480) [nM]	IC50 (MCF7) [nM]	IC50 (HepG2) [nM]	IC50 [2] [µM]	IC50 [3] [nM]	inhibition [4]	IC50 [1] [nM]
COc1cccc(/C=C/C(=O)C(=Cc2cc(OC)c(OC)c(OC)c2)C(=O)/C=C/c2cccc(OC)c2OC)c1OC	230	650	840	220	1.32			400
COc1ccc(OC)c(/C=C/C(=O)C(=Cc2cc(Br)c(O)c(OC)c2)C(=O)/C=C/c2cc(OC)ccc2OC)c1	220	490	580	280	4.19	5020		420
COc1ccc(C=C(C(=O)/C=C/c2cccc(OC)c2OC)C(=O)/C=C/c2cccc(OC)c2OC)cc1O	270	320	310	270	1.26			220
COc1cc(/C=C/C(=O)CC(=O)/C=C/c2ccc(O)c(OC)c2)ccc1O [CURCUMIN]	11600	10200	15700	20700	21.4			5760
COc1cccc(C=C(C(=O)/C=C/c2cccc(OC)c2OC)C(=O)/C=C/c2cccc(OC)c2OC)c1OC	320	590	520	230	2.39			400
COc1ccc(C=C(C(=O)/C=C/c2cccc(OC)c2OC)C(=O)/C=C/c2cccc(OC)c2OC)cc1OC	170	410	560	200	1.67			280
COc1cc(C=C(C(=O)/C=C/c2cccc(OC)c2OC)C(=O)/C=C/c2cccc(OC)c2OC)ccc1O	130	430	480	200	1.71	810	Dose-dependent effect	280
COc1cc(C=C(C(=O)/C=C/c2cccc(OC)c2OC)C(=O)/C=C/c2cccc(OC)c2OC)cc(OC)c1O	240	420	460	210	2.62			300
COc1cc(OC)c(/C=C/C(=O)C(=Cc2ccc(O)c(OC)c2)C(=O)/C=C/c2c(OC)cc(OC)cc2OC)c(OC)c1	580	1490	1880	670	> 50			1350
COc1cc(OC)c(/C=C/C(=O)C(=Cc2ccc(O)c(F)c2)C(=O)/C=C/c2c(OC)cc(OC)cc2OC)c(OC)c1	1060	1950	3180	810	> 50			1580
COc1cc(OC)c(/C=C/C(=O)C(=Cc2cc(OC)c(O)c(OC)c2)C(=O)/C=C/c2c(OC)cc(OC)cc2OC)c(OC)c1	340	980	1030	510	> 50			680
COc1cccc(/C=C/C(=O)C(=Cc2ccc(O)c(F)c2)C(=O)/C=C/c2cccc(OC)c2OC)c1OC	200	330	300	220	5.25			260
COc1ccc(OC)c(/C=C/C(=O)C(=Cc2ccc(O)c(OC)c2)C(=O)/C=C/c2cc(OC)ccc2OC)c1	190	410	400	340	2.65			340
COc1cccc(/C=C/C(=O)C(=Cc2ccc(OC)c(OC)c2OC)C(=O)/C=C/c2cccc(OC)c2OC)c1OC	260	560	380	240	1.63			410
COc1ccc(OC)c(/C=C/C(=O)C(=Cc2cc(OC)c(O)c(OC)c2)C(=O)/C=C/c2cc(OC)ccc2OC)c1	190	500	430	210	0.95			450
COc1cc(C=C(C(=O)/C=C/c2cccc(OC)c2OC)C(=O)/C=C/c2cccc(OC)c2OC)cc(Br)c1O	200	260	360	240	5.53			220
COc1ccc(OC)c(/C=C/C(=O)C(=Cc2ccc(OC)c(OC)c2)C(=O)/C=C/c2cc(OC)ccc2OC)c1	400	560	850	260	14.4			550
COc1cc(OC)c(C=C(C(=O)/C=C/c2cccc(OC)c2OC)C(=O)/C=C/c2cccc(OC)c2OC)c(OC)c1	630	840	720	300	> 50			630
COc1ccc(OC)c(/C=C/C(=O)C(=Cc2ccc(OC)c(O)c2)C(=O)/C=C/c2cc(OC)ccc2OC)c1	390	1120	990	470	1.78			730
COc1cc(OC)c(/C=C/C(=O)C(=Cc2cc(Br)c(O)c(OC)c2)C(=O)/C=C/c2c(OC)cc(OC)cc2OC)c(OC)c1	730	1450	1460	660	> 50			1320
COc1cccc(/C=C/C(=O)C(=Cc2ccc(F)cc2)C(=O)/C=C/c2cccc(OC)c2OC)c1OC	340	1040	1830	580	1.72			610

Further lines, with some results ahead:

IC50 (A549) [nM]	IC50 (SW480) [nM]	IC50 (MCF7) [nM]	IC50 (HepG2) [nM]	IC50 [2] [µM]	IC50 [3] [nM]	inhibition [4]	SMILES	IC50 [1] [nM]
380	1370	1600	390	12.3	1660		COc1ccc(/C=C/C(=O)C(=Cc2ccc(OC)c(O)c2)C(=O)/C=C/c2ccc(OC)cc2OC)c(OC)c1	760
> 50000	> 50000	> 50000	16500	> 50			COc1cc(OC)c(/C=C/C(=O)/C=C(O)/C=C/c2c(OC)cc(OC)cc2OC)c(OC)c1	> 50000
300	850	970	320	3.93			COc1ccc(/C=C/C(=O)C(=Cc2cc(OC)c(O)c(OC)c2)C(=O)/C=C/c2ccc(OC)cc2OC)c(OC)c1	850
590	1520	2140	510	10.4			COc1ccc(/C=C/C(=O)C(=Cc2ccc(O)c(OC)c2)C(=O)/C=C/c2ccc(OC)cc2OC)c(OC)c1	970
220	510	460	220	3.01			COc1ccc(OC)c(/C=C/C(=O)C(=Cc2ccc(O)c(F)c2)C(=O)/C=C/c2cc(OC)ccc2OC)c1	380
11500	12000	> 50000	12900	> 50			COc1cccc(/C=C/C(=O)/C=C(O)/C=C/c2cccc(OC)c2OC)c1OC	12800
44700	> 50000	> 50000	10400	> 50			COc1ccc(/C=C/C(=O)/C=C(O)/C=C/c2ccc(OC)cc2OC)c(OC)c1	> 50000
16300	15600	> 50000	5560	> 50			COc1ccc(OC)c(/C=C/C(=O)/C=C(O)/C=C/c2cc(OC)ccc2OC)c1	14700
1090	1480	2600	1190	> 50			COc1ccc(/C=C/C(=O)C(=Cc2cc(Br)c(O)c(OC)c2)C(=O)/C=C/c2ccc(OC)cc2OC)c(OC)c1	1780
2070	3350	5450	1760	23			COc1ccc(/C=C/C(=O)C(=Cc2ccc(O)c(F)c2)C(=O)/C=C/c2ccc(OC)cc2OC)c(OC)c1	2830

— ChEMBL document CHEMBL2062524, “Synthesis, cytotoxicity of new 4-arylidene curcumin analogues and their multi-functions in inhibition of both NF-κB and Akt signalling” (Eur J Med Chem, 2012)
